Test results published in ChEMBL document CHEMBL1152541, “Staurosporine tethered peptide ligands that target cAMP-dependent protein kinase (PKA): optimization and selectivity profiling” (Bioorg Med Chem, 2009).
Blank lines part the entries; values can stand above or below the molecule they belong to. *1 amine or outer side, *2 acyl side, *3 side chain or, on linkers, in order; H or OH if unused. Where a SMILES comes first, the peptide text is derived from it. Bridges are numbered along the chain shown (N, C = ends). [ ]: non-standard residue; d: D form. The star is where a group is joined. Staurosporine = CO[C@@H]1[C@H](N(C)*)C[C@H]2O[C@]1(C)n1c3ccccc3c3c4c(c5c6ccccc6n2c5c31)C(=O)NC4; Suc = O=C(CCC(=O)[*:2])[*:1]; Dap = NC[C@H](N)C(=O)O; βAla = NCCC(=O)O

Assays:
[1] = molecular target: Macrophage colony-stimulating factor 1 receptor (Homo sapiens) (UniProt P07333); test: Binding affinity to human CSF1R at 500 nM by cell-based competition binding assay relative to control in presence of DTT
Chain of Macrophage colony-stimulating factor 1 receptor (Homo sapiens) (P07333 whole entry): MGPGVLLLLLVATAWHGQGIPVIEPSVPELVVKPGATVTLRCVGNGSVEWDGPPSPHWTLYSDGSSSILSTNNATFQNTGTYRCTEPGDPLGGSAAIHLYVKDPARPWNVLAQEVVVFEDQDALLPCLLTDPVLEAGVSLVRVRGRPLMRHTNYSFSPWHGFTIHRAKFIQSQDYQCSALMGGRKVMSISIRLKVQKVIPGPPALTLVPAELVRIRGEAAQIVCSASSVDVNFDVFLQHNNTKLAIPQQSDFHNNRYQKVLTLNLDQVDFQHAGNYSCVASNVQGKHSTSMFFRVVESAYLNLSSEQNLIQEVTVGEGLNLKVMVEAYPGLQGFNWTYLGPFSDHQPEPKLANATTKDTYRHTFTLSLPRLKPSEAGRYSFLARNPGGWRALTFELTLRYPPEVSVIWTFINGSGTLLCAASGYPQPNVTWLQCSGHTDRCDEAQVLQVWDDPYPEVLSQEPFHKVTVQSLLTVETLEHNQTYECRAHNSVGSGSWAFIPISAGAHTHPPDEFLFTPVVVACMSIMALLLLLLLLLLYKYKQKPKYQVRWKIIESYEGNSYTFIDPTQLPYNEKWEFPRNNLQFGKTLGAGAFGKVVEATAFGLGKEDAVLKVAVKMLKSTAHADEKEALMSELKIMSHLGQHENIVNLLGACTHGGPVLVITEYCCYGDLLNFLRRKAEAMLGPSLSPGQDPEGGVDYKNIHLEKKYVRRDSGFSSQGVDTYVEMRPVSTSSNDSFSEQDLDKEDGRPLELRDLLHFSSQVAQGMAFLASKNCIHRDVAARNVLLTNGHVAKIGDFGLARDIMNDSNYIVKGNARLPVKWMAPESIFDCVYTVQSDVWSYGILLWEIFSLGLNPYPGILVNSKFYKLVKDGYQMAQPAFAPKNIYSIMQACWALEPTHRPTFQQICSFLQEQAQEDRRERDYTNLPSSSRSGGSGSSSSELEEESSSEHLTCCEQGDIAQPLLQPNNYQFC
Outline: (§1)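 Commercial (Ambit) competitive kinase-binding panel of 90 kinases measured the binding profile. Run under reducing conditions of 7.5 mM DTT. Binding is expressed relative to control.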

[2] = molecular target: Phosphatidylinositol 4,5-bisphosphate 3-kinase catalytic subunit gamma isoform (Homo sapiens) (UniProt P48736); test: Binding affinity to human PIK3Cgamma at 500 nM by cell-based competition binding assay relative to control in presence of DTT
Chain of Phosphatidylinositol 4,5-bisphosphate 3-kinase catalytic subunit gamma isoform (Homo sapiens) (P48736 whole entry, looked up, canonical isoform): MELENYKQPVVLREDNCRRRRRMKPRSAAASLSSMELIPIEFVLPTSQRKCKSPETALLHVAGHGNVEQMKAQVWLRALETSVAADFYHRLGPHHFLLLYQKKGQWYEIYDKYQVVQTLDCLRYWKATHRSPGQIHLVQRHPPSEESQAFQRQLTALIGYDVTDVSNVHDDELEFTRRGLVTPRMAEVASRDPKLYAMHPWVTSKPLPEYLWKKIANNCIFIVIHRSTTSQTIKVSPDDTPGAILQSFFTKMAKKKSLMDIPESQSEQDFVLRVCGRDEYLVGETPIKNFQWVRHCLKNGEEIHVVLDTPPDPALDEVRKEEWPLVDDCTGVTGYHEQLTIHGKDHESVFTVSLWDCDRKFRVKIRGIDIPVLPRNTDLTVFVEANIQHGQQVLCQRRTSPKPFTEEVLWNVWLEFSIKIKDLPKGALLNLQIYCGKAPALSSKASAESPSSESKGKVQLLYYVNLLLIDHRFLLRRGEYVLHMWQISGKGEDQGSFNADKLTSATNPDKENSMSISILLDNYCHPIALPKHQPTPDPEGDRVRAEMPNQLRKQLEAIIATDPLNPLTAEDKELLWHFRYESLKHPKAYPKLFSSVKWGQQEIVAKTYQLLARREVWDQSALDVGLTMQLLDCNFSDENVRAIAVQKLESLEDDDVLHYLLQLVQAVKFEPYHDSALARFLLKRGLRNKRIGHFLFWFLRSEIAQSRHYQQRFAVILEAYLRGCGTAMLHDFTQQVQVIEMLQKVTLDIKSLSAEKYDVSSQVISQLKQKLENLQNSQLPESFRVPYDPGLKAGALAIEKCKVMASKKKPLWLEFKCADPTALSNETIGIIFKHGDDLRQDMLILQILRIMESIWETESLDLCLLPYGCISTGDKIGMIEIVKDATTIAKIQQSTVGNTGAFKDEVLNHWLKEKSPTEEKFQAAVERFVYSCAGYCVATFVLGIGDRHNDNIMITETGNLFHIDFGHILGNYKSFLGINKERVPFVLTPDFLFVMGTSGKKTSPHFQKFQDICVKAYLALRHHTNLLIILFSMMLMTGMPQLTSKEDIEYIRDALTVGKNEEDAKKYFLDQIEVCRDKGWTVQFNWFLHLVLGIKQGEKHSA

[3] = molecular target: T1, Serine/threonine-protein kinase PLK4 (Homo sapiens) (UniProt O00444); test: Binding affinity to human PLK4 at 500 nM by cell-based competition binding assay relative to control in presence of DTT
T1 sequence (whole entry): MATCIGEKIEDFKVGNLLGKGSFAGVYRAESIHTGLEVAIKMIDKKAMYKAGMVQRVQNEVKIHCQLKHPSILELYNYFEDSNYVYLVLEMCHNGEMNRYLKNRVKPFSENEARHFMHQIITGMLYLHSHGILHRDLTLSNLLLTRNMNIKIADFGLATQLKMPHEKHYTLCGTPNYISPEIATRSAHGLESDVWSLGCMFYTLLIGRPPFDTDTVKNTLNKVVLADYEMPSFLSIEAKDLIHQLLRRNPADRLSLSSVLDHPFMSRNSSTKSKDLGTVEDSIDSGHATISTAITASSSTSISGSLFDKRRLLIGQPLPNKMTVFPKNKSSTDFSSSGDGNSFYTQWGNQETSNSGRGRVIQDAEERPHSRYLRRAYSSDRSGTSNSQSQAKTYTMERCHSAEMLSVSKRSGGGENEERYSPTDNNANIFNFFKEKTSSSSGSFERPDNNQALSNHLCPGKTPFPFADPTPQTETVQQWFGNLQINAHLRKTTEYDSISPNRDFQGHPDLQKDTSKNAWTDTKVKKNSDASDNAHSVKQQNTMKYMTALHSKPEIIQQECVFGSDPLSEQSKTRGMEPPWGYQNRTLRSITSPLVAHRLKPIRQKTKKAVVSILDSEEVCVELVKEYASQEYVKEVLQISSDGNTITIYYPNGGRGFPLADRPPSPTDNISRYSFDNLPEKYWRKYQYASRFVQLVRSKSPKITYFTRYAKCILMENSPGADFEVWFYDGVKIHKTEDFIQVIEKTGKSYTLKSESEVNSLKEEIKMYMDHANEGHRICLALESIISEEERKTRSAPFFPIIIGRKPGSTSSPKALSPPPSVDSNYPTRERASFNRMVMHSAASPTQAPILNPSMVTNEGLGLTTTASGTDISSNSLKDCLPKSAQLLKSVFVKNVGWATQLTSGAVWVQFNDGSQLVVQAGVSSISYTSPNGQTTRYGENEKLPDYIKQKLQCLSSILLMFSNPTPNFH

[4] = molecular target: Glycogen synthase kinase-3 beta (Homo sapiens) (UniProt P49841); test: Ratio of compound to staurosporine binding affinity to human GSK3-beta in presence of DTT
Chain of Glycogen synthase kinase-3 beta (Homo sapiens) (P49841 whole entry, looked up): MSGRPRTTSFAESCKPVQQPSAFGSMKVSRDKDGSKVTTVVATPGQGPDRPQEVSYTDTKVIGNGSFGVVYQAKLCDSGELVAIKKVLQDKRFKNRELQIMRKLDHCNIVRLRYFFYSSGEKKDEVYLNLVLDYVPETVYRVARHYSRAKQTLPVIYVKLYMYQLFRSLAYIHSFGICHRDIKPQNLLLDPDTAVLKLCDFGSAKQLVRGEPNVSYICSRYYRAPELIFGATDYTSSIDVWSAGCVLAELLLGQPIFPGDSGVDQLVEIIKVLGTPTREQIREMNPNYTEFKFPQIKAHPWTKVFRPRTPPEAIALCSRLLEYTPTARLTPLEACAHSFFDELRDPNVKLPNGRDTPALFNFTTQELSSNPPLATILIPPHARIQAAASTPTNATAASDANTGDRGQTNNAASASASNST

[5] = molecular target: T2, Serine/threonine-protein kinase STK11 (Homo sapiens) (UniProt Q15831); test: Binding affinity to human LKB1 at 500 nM by cell-based competition binding assay relative to control in presence of DTT
T2 sequence (whole entry): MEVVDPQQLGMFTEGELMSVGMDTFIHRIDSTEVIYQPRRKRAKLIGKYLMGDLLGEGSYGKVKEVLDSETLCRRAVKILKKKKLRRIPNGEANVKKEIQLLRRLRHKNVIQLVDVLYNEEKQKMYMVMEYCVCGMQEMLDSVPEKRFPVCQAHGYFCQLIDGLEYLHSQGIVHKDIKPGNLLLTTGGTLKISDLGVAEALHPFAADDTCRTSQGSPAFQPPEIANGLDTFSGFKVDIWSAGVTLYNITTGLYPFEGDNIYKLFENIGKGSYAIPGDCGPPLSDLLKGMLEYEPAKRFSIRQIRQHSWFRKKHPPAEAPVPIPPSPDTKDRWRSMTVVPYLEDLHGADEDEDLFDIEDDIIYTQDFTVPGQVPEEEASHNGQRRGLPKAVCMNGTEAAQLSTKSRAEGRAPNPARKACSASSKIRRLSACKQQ
Outline: (§2)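 Competition binding screen (Ambit) across a panel of 90 kinases, scoring test ligand displacement of each kinase's binding relative to control. The screen ran under reducing conditions with 7.5 mM DTT.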

[6] = molecular target: Mitogen-activated protein kinase kinase kinase 9 (Homo sapiens) (UniProt P80192); test: Binding affinity to human MLK1 at 500 nM by cell-based competition binding assay relative to control in presence of DTT
[7] = molecular target: Cyclin-dependent kinase 16 (Homo sapiens) (UniProt Q00536); test: Binding affinity to human PCTK1 at 500 nM by cell-based competition binding assay relative to control in presence of DTT
Chain of Cyclin-dependent kinase 16 (Homo sapiens) (Q00536 whole entry): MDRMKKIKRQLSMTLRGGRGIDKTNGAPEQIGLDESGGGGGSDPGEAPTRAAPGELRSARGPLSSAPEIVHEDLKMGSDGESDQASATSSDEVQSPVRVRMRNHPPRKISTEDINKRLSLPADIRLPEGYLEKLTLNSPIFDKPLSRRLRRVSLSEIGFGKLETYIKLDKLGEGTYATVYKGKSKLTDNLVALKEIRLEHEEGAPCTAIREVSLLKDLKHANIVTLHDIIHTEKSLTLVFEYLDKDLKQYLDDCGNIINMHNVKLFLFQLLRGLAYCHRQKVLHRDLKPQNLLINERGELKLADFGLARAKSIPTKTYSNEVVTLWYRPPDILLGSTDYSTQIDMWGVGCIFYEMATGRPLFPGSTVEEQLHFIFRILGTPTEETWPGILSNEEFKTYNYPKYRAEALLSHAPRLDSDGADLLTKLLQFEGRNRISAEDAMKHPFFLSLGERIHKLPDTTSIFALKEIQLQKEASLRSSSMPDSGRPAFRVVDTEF

[8] = molecular target: Epidermal growth factor receptor (Homo sapiens) (UniProt P00533); test: Binding affinity to human EGFR at 200 nM by cell-based competition binding assay relative to control in presence of DTT; outline: as §1
[9] = molecular target: MAP kinase-interacting serine/threonine-protein kinase 2 (Homo sapiens) (UniProt Q9HBH9); test: Binding affinity to human MKNK2 at 200 nM by cell-based competition binding assay relative to control in presence of DTT
Chain of MAP kinase-interacting serine/threonine-protein kinase 2 (Homo sapiens) (Q9HBH9 whole entry, looked up): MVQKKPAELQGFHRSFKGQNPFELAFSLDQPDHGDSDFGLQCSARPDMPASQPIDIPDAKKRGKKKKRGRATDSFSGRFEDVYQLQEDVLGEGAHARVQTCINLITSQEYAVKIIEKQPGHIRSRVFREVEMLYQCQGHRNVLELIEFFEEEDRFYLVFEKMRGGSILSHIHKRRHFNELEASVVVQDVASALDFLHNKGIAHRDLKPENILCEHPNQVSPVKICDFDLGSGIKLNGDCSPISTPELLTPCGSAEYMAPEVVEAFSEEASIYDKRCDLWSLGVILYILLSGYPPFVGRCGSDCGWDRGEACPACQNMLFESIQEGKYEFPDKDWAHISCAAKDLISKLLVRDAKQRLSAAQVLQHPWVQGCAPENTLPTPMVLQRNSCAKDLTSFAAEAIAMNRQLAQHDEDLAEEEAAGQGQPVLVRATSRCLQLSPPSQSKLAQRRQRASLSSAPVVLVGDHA

[10] = molecular target: RAC-alpha serine/threonine-protein kinase (Homo sapiens) (UniProt P31749); test: Binding affinity to human AKT1 at 200 nM by cell-based competition binding assay relative to control in presence of DTT
Outline: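 Kinase binding profiling ran on a commercial (Ambit) competitive binding screen against a panel of 90 kinases. The screen used reducing conditions with 7.5 mM DTT. To withstand the DTT, the bivalent ligand was tested as its amide isostere, with the disulfide replaced. A staurosporine derivative carrying a 3 β-alanine linker was run as the reference compound.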

[11] = molecular target: Non-receptor tyrosine-protein kinase TYK2 (Homo sapiens) (UniProt P29597); test: Binding affinity to human TYK2 kinase domain 2 at 200 nM by cell-based competition binding assay relative to control in presence of DTT
Chain of Non-receptor tyrosine-protein kinase TYK2 (Homo sapiens) (P29597 whole entry, the tested form may be a part): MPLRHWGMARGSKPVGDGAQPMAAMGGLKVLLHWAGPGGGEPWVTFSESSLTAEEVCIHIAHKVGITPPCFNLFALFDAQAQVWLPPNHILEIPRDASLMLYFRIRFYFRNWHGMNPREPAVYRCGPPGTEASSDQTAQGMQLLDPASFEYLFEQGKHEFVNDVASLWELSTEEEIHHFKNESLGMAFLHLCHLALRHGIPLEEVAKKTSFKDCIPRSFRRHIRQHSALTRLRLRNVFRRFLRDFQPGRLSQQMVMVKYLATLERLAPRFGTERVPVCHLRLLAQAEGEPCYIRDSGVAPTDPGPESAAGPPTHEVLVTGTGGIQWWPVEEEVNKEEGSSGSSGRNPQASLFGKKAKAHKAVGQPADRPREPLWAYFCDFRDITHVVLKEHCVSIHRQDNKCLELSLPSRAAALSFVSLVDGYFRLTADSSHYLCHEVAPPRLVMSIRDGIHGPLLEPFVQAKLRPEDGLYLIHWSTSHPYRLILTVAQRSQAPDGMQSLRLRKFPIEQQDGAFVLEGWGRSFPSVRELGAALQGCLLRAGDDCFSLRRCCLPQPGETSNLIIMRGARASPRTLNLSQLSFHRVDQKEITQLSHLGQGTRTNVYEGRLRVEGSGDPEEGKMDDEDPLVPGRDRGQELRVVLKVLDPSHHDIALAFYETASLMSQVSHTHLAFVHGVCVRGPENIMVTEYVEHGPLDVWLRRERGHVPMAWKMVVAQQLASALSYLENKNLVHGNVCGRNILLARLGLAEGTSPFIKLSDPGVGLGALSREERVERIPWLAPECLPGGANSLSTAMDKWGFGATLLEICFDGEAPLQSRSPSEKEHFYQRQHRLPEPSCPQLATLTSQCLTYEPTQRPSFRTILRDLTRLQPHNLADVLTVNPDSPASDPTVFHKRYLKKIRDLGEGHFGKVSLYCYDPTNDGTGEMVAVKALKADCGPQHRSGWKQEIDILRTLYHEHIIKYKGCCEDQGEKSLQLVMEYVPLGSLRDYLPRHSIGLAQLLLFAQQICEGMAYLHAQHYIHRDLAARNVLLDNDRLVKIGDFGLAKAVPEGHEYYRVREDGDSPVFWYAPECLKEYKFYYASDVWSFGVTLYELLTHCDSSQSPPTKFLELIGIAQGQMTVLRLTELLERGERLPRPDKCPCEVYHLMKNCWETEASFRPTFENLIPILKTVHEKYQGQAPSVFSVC

[12] = molecular target: Dual specificity mitogen-activated protein kinase kinase 2 (Homo sapiens) (UniProt P36507); test: Binding affinity to human MEK2 at 50 nM by cell-based competition binding assay relative to control in presence of DTT
Chain of Dual specificity mitogen-activated protein kinase kinase 2 (Homo sapiens) (P36507 whole entry): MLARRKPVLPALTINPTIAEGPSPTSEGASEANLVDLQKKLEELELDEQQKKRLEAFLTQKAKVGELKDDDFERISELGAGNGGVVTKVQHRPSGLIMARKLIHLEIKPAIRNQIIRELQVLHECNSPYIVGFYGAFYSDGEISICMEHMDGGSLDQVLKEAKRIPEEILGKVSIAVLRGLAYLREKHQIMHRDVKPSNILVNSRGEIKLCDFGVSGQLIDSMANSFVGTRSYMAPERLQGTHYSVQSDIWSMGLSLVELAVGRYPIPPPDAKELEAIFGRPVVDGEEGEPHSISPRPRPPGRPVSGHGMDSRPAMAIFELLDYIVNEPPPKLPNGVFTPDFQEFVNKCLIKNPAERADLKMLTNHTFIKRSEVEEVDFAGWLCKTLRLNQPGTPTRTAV

[13] = molecular target: Hepatocyte growth factor receptor (Homo sapiens) (UniProt P08581); test: Binding affinity to human MET at 50 nM by cell-based competition binding assay relative to control in presence of DTT
[14] = molecular target: MAP kinase-interacting serine/threonine-protein kinase 2 (Homo sapiens) (UniProt Q9HBH9); test: Binding affinity to human MKNK2 at 50 nM by cell-based competition binding assay relative to control in presence of DTT
[15] = molecular target: Platelet-derived growth factor receptor beta (Homo sapiens) (UniProt P09619); test: Binding affinity to human PDGFRbeta at 50 nM by cell-based competition binding assay relative to control in presence of DTT
[16] = molecular target: Glycogen synthase kinase-3 beta (Homo sapiens) (UniProt P49841); test: Binding affinity to human GSK3-beta at 50 nM by cell-based competition binding assay relative to control in presence of DTT; outline: as §2

Activity [1]: 22%
Activity [2]: 15%
Activity [3]: 3.6%
Selectivity ratio [4]: 7
Activity [5]: 41%
Activity [6]: 0.55%
Activity [7]: 75%
SMILES: CO[C@@H]1[C@H](N(C)C(=O)CCC(=O)NCCC(=O)NCCC(=O)NCCC(N)=O)C[C@H]2O[C@]1(C)n1c3ccccc3c3c4c(c5c6ccccc6n2c5c31)C(=O)NC4

Activity [8]: 96%
Activity [9]: 57%
Activity [10]: 100%
Activity [11]: 62%
SMILES: CO[C@@H]1[C@H](N(C)C(=O)CCC(=O)NCCC(=O)NCCC(=O)NCCC(=O)NCCC(=O)NCCC(=O)NCCC(=O)NCCC(=O)N[C@H]2CSSC[C@@H](C(=O)NCC(N)=O)NC(=O)CNC(=O)[C@H](Cc3ccccc3)NC(=O)[C@H](C(C)C)NC(=O)[C@H](CCCNC(=N)N)NC(=O)[C@H](Cc3ccccc3)NC(=O)[C@H](C(C)C)NC2=O)C[C@H]2O[C@]1(C)n1c3ccccc3c3c4c(c5c6ccccc6n2c5c31)C(=O)NC4 ({Staurosporine-Suc-βAla-βAla-βAla-βAla-βAla-βAla-βAla}-CVFRVFGCG-NH2; disulfide 1-8)

Activity [12]: 87%
Activity [13]: 100%
Activity [14]: 100%
Activity [15]: 23%
Activity [16]: 74%
SMILES: CO[C@@H]1[C@H](N(C)C(=O)CCC(=O)NCCC(=O)NCCC(=O)NCCC(=O)NCCC(=O)NCCC(=O)NCCC(=O)NCCC(=O)N[C@H]2CNC(=O)C[C@@H](C(N)=O)NC(=O)CNC(=O)[C@H](Cc3ccccc3)NC(=O)[C@H](C(C)C)NC(=O)[C@H](CCCNC(=N)N)NC(=O)[C@H](Cc3ccccc3)NC(=O)[C@H](C(C)C)NC2=O)C[C@H]2O[C@]1(C)n1c3ccccc3c3c4c(c5c6ccccc6n2c5c31)C(=O)NC4 ({Staurosporine-Suc-βAla-βAla-βAla-βAla-βAla-βAla-βAla}-[Dap]VFRVFGD-NH2; lactam 1-8)
